# Assay results as given in ChEMBL document CHEMBL4152390, “Discovery of the First-in-Class Dual Histone Deacetylase-Proteasome Inhibitor” (J Med Chem, 2018).
# Activity calls are given as the source filed them. The rule behind the calls is not given here.
# Legend:
# SEM cells [1] = experiment: Induction of apoptosis in human SEM cells assessed as increase in caspase 3/7 activity at IC50 after 48 hrs by glo assay relative to control; assay type: functional
# Outline: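 Cells treated at IC50 or 2x IC50 for 48 h; caspase-3/7 activity read by luminescence after cleavage of a DEVD-containing luminogenic substrate.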
# [2] = target: T1, Protein deacetylase HDAC6 (Homo sapiens) (UniProt Q9UBN7); experiment: Inhibition of HDAC6 in human SEM cells assessed as increase in acetyl-alpha tubulin expression at 0.1 to 10 uM after 24 hrs by immunoblot assay; assay type: cell-based
# T1 sequence (whole entry): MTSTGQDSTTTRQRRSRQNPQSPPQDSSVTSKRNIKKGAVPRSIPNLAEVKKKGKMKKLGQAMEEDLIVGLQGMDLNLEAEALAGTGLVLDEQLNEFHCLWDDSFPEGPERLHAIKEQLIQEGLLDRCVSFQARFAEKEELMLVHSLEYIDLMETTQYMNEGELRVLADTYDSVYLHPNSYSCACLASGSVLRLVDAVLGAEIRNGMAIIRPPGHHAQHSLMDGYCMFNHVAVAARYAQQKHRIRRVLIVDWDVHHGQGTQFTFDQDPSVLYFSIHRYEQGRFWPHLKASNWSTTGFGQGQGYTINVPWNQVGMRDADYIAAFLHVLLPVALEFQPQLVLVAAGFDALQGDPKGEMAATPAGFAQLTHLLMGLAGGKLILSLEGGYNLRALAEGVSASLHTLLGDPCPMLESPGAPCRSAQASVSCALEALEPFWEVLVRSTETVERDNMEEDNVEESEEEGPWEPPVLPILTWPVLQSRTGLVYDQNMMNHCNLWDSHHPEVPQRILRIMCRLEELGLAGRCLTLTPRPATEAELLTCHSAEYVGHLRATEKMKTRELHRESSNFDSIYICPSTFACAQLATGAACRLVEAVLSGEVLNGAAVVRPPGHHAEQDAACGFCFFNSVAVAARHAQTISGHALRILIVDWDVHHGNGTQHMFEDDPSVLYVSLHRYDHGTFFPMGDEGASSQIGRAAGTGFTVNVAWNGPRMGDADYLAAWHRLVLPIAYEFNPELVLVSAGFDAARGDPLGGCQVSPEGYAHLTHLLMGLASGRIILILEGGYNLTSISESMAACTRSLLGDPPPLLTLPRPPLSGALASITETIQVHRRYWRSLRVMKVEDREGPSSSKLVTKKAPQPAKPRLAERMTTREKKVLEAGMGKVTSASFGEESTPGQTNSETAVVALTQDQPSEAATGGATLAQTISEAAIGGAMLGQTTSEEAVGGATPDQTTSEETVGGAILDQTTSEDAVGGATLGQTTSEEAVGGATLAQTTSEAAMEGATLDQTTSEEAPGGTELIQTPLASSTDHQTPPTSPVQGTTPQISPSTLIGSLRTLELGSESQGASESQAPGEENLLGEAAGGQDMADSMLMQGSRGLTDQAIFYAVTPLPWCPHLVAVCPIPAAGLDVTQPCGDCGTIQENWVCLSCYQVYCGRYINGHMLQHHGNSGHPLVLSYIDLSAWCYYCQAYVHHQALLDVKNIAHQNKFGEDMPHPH
# Outline: (§1)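 Cells exposed for 24 h at indicated concentrations; lysates immunoblotted for acetyl-α-tubulin, acetyl-histone H3, PARP, with GAPDH as loading control.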
# [3] = target: Proteasome Macropain subunit (Homo sapiens) (UniProt P49721); experiment: Inhibition of trypsin-like activity of 20S proteasome in human SEM cells at 4 nM to 25 uM using Z-LRR-aminoluciferin as substrate after 2 hrs by proteasome-Glo assay; assay type: cell-based
# Sequence of Proteasome Macropain subunit (Homo sapiens) (P49721 whole entry): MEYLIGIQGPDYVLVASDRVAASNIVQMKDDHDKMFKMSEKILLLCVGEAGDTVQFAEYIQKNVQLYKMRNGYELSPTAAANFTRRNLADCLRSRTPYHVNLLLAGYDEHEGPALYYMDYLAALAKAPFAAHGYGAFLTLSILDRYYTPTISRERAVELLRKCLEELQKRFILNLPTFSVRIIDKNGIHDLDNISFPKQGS
# [4] = target: T2, Proteasome component C5 (Homo sapiens) (UniProt P20618); experiment: Inhibition of caspase-like activity of 20S proteasome in human HL60 cells at 4 nM to 25 uM using Z-nLPnLD-aminoluciferin as substrate after 2 hrs by proteasome-Glo assay; assay type: cell-based
# T2 sequence (whole entry): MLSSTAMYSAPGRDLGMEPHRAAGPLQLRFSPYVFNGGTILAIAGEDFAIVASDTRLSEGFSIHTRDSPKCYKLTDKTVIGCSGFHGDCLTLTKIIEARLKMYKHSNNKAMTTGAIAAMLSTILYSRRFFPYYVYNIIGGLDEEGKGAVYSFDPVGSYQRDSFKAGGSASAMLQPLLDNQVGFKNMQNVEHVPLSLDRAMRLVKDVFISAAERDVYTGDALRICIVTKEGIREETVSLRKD
# SEM cells [5] = experiment: Cytotoxicity against human SEM cells after 72 hrs by CellTiter-Glo luminescent cell viability assay; assay type: functional, cell-based
# Outline: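 Inhibitors dispensed in increasing concentrations (50 nM–25 μM) and cells exposed 72 h. Viability read by ATP-dependent luminescence (CellTiter-Glo). Raw data normalized to controls. IC50 obtained by sigmoid dose–response fit with non-linear regression.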
# [6] = target: T2, Proteasome component C5 (Homo sapiens); experiment: Inhibition of caspase-like activity of 20S proteasome in imatinib-resistant human SUP-B15 cells at 4 nM to 25 uM using Z-nLPnLD-aminoluciferin as substrate after 2 hrs by proteasome-Glo assay; assay type: cell-based
# SEM cells [7] = experiment: Inhibition of HDAC6/chymotrypsin-like activity of 20S proteasome in human SEM cells assessed as increase in ATF4 protein expression at 0.1 to 10 uM after 18 hrs by Western blot assay; assay type: cell-based
# Outline: (§2)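 Cells treated 18 h at indicated concentrations; lysates analysed by western blot for heat shock (Grp94, HSP70, HSP40, HSP27), UPR (BIP, ATF4, ATF6, pJNK) and autophagy (LC3B, p62) proteins.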
# Histone deacetylase 8 = target: T3, Histone deacetylase 8 (Homo sapiens, UniProt Q9BY41); experiment: Inhibition of C-terminal His-tagged recombinant human HDAC8 expressed in baculovirus infected insect cells using RHK(Ac)K(Ac)AMC as substrate by fluorescence-based assay
# T3 sequence (Q9BY41 whole entry): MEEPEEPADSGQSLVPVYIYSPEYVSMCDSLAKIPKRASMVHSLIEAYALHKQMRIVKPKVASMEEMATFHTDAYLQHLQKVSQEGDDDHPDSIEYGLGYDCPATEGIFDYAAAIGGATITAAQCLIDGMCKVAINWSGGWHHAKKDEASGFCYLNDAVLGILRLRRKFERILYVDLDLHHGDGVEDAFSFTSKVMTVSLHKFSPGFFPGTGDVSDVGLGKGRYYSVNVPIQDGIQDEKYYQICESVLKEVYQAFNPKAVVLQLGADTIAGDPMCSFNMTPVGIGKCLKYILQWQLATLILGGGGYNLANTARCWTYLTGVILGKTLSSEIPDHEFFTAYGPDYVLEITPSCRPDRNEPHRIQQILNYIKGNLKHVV
# SEM cells [8] = experiment: Antiproliferative activity against human SEM cells at IC50 to 2 times IC50 after 24 to 72 hrs by trypan exclusion method; assay type: functional, cell-based
# SEM cells [9] = experiment: Inhibition of HDAC6/chymotrypsin-like activity of 20S proteasome in human SEM cells assessed as increase in cleaved PARP expression at 0.1 to 10 uM after 24 hrs by immunoblot assay; assay type: cell-based; outline: as §1
# SEM cells [10] = experiment: Inhibition of HDAC6/chymotrypsin-like activity of 20S proteasome in human SEM cells assessed as increase in phosphorylated JNK protein expression at 0.1 to 10 uM after 18 hrs by Western blot assay; assay type: cell-based; outline: as §2
smiles,measurement,setting,value
C[C@H](NC(=O)[C@H](CC(=O)NCC(C)(C)C)NC(=O)c1ccc(C(=O)NO)cc1)C(=O)NCc1ccccc1,fold change (FC),SEM cells [1],6
same,inhibition,[2],Active
same,inhibition,[3],inactive
same,inhibition,[4],inactive
same,IC50,SEM cells [5],890 nM
same,inhibition,[6],inactive
same,inhibition,SEM cells [7],Active
same,IC50,Histone deacetylase 8,530 nM
same,Activity,SEM cells [8],Active
same,inhibition,SEM cells [9],Active
same,inhibition,SEM cells [10],Active
